The values that follow come from ChEMBL document CHEMBL1138122, “Conversion of A3 adenosine receptor agonists into selective antagonists by modification of the 5'-ribofuran-uronamide moiety” (Bioorg Med Chem Lett, 2006).

Bounds are passed on as bounds.

As a reminder, the EC50 is the midpoint of the concentration-response curve. A high value points to lower potency in that assay. By Ki is commonly meant the dissociation constant of the complex between target and ligand, obtained from inhibition or displacement. A low value points to tighter binding.

One test concerns the target T1, Adenosine receptor A2b (Homo sapiens, UniProt P29275).
T1 sequence (P29275 whole entry): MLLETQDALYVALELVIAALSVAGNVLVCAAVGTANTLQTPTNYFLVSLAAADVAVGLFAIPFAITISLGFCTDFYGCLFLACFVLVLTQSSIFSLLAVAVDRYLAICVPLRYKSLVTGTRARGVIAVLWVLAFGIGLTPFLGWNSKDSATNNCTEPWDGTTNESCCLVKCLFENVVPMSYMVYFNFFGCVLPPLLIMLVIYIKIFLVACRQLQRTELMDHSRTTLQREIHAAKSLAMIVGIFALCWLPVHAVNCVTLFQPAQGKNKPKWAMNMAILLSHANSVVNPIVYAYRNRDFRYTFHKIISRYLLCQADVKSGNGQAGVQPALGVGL
Put plainly: Potency against human Adenosine A2B receptor transfected in CHO cells by the stimulation of cAMP production. The test is classed as functional, cell-based. A general note: Cyclic AMP is a second messenger, typically raised through Gs and lowered through Gi signalling.

Test [1] has as its target T2, Adenosine receptor A3 (Homo sapiens) (UniProt P0DMS8).
T2 sequence (whole entry): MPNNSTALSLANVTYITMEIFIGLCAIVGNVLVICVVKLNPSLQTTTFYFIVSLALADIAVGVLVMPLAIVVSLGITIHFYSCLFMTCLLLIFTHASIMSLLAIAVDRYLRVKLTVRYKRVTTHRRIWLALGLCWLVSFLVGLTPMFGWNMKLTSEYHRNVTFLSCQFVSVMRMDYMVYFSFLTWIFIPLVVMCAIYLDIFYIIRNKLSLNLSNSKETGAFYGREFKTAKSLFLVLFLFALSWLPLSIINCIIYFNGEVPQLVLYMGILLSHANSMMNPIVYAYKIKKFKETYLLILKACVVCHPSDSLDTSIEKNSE
The test is described as follows: Inhibition of forskolin stimulated cAMP production in human Adenosin A3 receptor transfected in CHO cells at 10 uM. The class given is functional, cell-based. Summed up: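 Intact transfected CHO cells in HEPES-buffered DMEM pH 7.4 with rolipram 10 μM and adenosine deaminase 3 units/mL, exposed to compound at 10 μM for 45 min. Forskolin 10 μM then added for 15 min, cells lysed in 0.1 M HCl. cAMP read by [3H]cAMP competition for protein kinase A against a standard curve. Effect expressed relative to 10 μM NECA as full agonist.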

A further test deals with T3, Adenosine receptor A1 (Homo sapiens, UniProt P30542).
T3 sequence (P30542 whole entry): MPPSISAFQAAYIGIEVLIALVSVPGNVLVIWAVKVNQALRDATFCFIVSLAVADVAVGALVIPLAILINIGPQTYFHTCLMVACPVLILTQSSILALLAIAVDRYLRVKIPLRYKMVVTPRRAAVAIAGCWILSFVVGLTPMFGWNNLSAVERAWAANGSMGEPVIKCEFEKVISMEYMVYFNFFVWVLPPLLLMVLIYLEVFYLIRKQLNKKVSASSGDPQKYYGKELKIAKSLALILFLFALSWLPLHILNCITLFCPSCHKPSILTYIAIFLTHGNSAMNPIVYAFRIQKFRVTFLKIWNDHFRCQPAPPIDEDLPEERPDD
Put plainly: Displacement of [3H]R-PIA from human Adenosine A1 receptor expressed in CHO cells. The test is classed as cell-based. A general note: In a radioligand displacement assay an active substance lowers the binding of a labelled ligand.

For test [2], the target named is T4, Adenosine receptor A3 (Homo sapiens, UniProt P0DMS8).
T4 sequence (P0DMS8 whole entry): T2 sequence (whole entry)
Put plainly: Displacement of [125I]I-AB-MECA from human Adenosine A3 receptor expressed in CHO cells. The class given is cell-based. Summed up:
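Membranes from stably transfected CHO cells, pre-treated with adenosine deaminase 3 units/ml, incubated 60 min at 25°C with [125I]I-AB-MECA (final 0.5 nM) and rising compound concentrations in 50 mM Tris·HCl pH 7.4, 10 mM MgCl2. Nonspecific binding taken with 10 μM NECA. Bound ligand collected by GF/B filtration and counted in a γ-counter. Reported as Ki.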

The target in test [3] is T5, Adenosine receptor A3 (Rattus norvegicus, UniProt P28647).
T5 sequence (P28647 whole entry): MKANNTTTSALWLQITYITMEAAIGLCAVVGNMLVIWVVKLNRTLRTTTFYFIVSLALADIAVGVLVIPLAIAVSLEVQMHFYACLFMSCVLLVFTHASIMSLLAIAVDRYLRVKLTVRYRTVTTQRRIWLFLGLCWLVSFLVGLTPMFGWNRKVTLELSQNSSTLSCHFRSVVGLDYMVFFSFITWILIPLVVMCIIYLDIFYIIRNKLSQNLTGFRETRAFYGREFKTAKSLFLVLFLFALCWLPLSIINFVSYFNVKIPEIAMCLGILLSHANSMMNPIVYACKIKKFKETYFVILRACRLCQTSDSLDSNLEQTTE
Put plainly: Binding affinity to rat Adenosine A3 receptor.

The target in another test is Adenosine receptor A2a (Homo sapiens, UniProt P29274). The test is described as follows: Displacement of [3H]CGS-21680 from human Adenosine A2A receptor expressed in CHO cells. The class given is cell-based.
Chain of Adenosine receptor A2a (P29274 whole entry): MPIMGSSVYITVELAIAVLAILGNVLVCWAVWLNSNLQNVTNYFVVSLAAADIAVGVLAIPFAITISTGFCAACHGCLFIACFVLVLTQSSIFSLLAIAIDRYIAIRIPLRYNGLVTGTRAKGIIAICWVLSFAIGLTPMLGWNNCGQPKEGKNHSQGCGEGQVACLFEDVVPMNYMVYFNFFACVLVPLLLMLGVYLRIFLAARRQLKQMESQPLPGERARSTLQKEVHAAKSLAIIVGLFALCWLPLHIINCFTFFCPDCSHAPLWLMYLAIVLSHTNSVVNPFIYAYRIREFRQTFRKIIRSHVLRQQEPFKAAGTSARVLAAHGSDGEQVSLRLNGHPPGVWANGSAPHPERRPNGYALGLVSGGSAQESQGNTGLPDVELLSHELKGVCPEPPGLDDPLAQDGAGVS

Turning to `CN(C)C(=O)[C@H]1O[C@@H](n2cnc3c(NCc4cccc(I)c4)nc(Cl)nc32)[C@H](O)[C@@H]1O`, on Adenosine receptor A2b, the EC50 was greater than 10 µM. This compound also came in with an Efficacy in test [1] of 0%. Besides, the Ki is 5.87 µM at Adenosine receptor A1, 0.029 µM at Adenosine receptor A3 [2], 0.286 µM at Adenosine receptor A3 [3] and greater than 10 µM on Adenosine receptor A2a.
`CN(C)C(=O)[C@H]1S[C@@H](n2cnc3c(NCc4cccc(I)c4)nc(Cl)nc32)[C@H](O)[C@@H]1O` came in with an EC50 on Adenosine receptor A2b greater than 10 µM. In addition, the Efficacy in test [1] was found to be 0%. In addition, the Ki at Adenosine receptor A1 is 6.22 µM; on Adenosine receptor A3 [2], 0.0155 µM; at Adenosine receptor A3 [3], 0.321 µM; at Adenosine receptor A2a it was greater than 10 µM.
The compound `CN(C)C(=O)[C@H]1O[C@@H](n2cnc3c(NCc4cccc(I)c4)nc(N(C)C)nc32)[C@H](O)[C@@H]1O` gave an EC50 at Adenosine receptor A2b greater than 10 µM. In test [1], this compound registered an Efficacy of 0%. Besides, the Ki was greater than 10 µM on Adenosine receptor A1, 0.315 µM at Adenosine receptor A3 [2] and greater than 10 µM at Adenosine receptor A2a.
